Reference: paper PMC2651228 (Journal of medicinal chemistry, 2008)
Entries after “also recorded” stand apart in the source; their conditions may differ.

How the values were obtained:
PC3M cells [1] = test: Lamellipodia formation at wound edge, phalloidin staining, PC3M; type: cell-based; conditions: HGF + 1 uM compound
tumor metastasis = conditions: cited from earlier work
PAK1 [2] = test: PAK1 nuclear translocation; type: cell-based; conditions: PC3M cells, 16 h, relative to nuclear CREB
Outline: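 PC3M cells treated with test compound for 16 h. Nuclear extracts prepared in high-salt buffer, resolved by SDS-PAGE and immunoblotted for PAK1, with CREB immunoblotted as reference.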

Biotin-Grb2 SH2 domain = Biotin-Grb2 SH2 domain (Homo sapiens, UniProt P62993); test: SPR direct binding, streptavidin-captured biotin-Grb2 SH2 domain; conditions: Biotin-Grb2, SA capture; reference line of the ratio
Chain of Biotin-Grb2 SH2 domain (P62993 60-152 limits assumed): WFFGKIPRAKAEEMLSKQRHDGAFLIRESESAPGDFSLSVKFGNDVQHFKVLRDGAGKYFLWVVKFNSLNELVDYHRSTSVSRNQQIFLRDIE

[3] = test system: Grb2 and focal adhesion kinase (FAK); conditions: treatment of cells; cited from earlier work
PC3M cells [4] = test: Cell migration in modified Boyden chambers, HGF-stimulated; type: cell-based; conditions: HGF 50 ng/ml
Outline: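 PC3M cells pretreated with test compound for 24 h, then seeded at 200,000 cells per modified Boyden chamber. Migration stimulated with recombinant human HGF (50 ng/ml), with unstimulated cells run in parallel. Migrated cells counted by light microscopy in four fields (1 × 1.4 mm) per well, triplicate wells per condition. Means expressed as percent maximum ± standard deviation, with a dose-response series.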

[5] = test system: Grb2-EGFR and Grb2-c-Met interactions; conditions: co-immunoprecipitation; cited from earlier work
MDCK cells = test: Lamellipodia formation at wound edge, phalloidin staining, MDCK; type: cell-based, canine; conditions: HGF + 1 uM compound
PAK1 [6] = test: PAK1 activation; type: cell-based; conditions: PC3M cells, 1 uM, 16 h
Outline: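 PC3M cells serum-deprived and either treated with test compound (1 uM) or left untreated for 16 h. They were then left unstimulated or briefly stimulated with HGF (50 ng/mL) for set times. Lysates run on SDS-PAGE and immunoblotted with anti-phospho-PAK1 antibody, with total PAK1 immunoblot as loading control.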

cell motility = conditions: cited from earlier work
angiogenesis = conditions: cited from earlier work
[7] = biological target: proteins of SK-LMS-1 cell lysates (Homo sapiens, UniProt P62993); type: binding; conditions: compound-conjugated SA beads, cell extracts
Chain of proteins of SK-LMS-1 cell lysates (Homo sapiens, UniProt P62993) (P62993 whole entry): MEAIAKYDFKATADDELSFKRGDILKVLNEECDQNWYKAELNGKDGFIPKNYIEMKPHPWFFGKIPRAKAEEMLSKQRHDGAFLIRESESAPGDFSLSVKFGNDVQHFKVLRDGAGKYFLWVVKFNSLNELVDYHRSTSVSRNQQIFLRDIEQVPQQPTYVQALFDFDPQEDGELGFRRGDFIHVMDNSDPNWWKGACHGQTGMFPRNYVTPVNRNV
Outline: (§1)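 Biotinylated test compound captured proteins from HGF-stimulated (25 ng/ml, 20 min) SK-LMS-1 detergent lysate on streptavidin beads, washed with 150–500 mM NaCl. Beads exchanged into 100 mM ammonium bicarbonate, reduced (10 mM DTT, 1 h, 51°C), alkylated (55 mM iodoacetamide, 45 min, 25°C) and trypsin-digested 6 h at 25°C. Acidified peptides analysed by nLC-ESI-MS/MS (ion trap, top-seven data-dependent) and searched against human NCBI database.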

[8] = test system: proteins of SK-LMS-1 cell lysates; type: binding, human; conditions: cell lysates; two or more unique peptides observed
Outline: as §1

Grb2 = Grb2 (Homo sapiens, UniProt P62993); type: binding; conditions: SK-LMS-1 lysate; for Capture of Grb2 on compound-conjugated SA beads (anti-Grb2 immunoblot): compound 3 uM, washes 150-500 mM NaCl
Chain of Grb2 (P62993 whole entry): as above
Outline: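 SK-LMS-1 cells serum-deprived 16 h, stimulated with recombinant human HGF (25 ng/ml) for 20 min and lysed in cold non-ionic detergent buffer. Biotinylated test compound (3 uM) incubated with lysate 1 h on ice. Streptavidin beads then mixed in 1 h at 4°C and washed 5 times in lysis buffer with increasing NaCl (150–500 mM). Read-out: SDS-PAGE and anti-Grb2 immunoblot.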

Grb2 SH2 domain = Grb2 SH2 domain (Homo sapiens, UniProt P62993); test: SPR direct binding, amine-coupled Grb2 SH2 domain; conditions: for Ratio: Grb2, amine coupling, affinity relative to compound 2
Chain of Grb2 SH2 domain (P62993 60-152 limits assumed): as the sequence (P62993 60-152 limits assumed) above

NC(=O)C[C@H](NC(=O)C1(NC(=O)[C@H](Cc2ccc(C(C(=O)O)C(=O)O)cc2)NC(=O)C(=O)O)CCCCC1)C(=O)NCCCc1cccc2ccccc12 [Compound 1]
Actin reorganization and lamellipodia formation (phalloidin staining) (PC3M cells [1]): markedly reduced phalloidin staining at the leading edge | Tumor metastasis in vivo (tumor metastasis): inhibit | PAK1 nuclear translocation (PAK1 [2]): decreased PAK1 nuclear translocation | Ratio (Biotin-Grb2 SH2 domain): 1 | HGF-stimulated physical association between Grb2 and FAK [3]: disrupts HGF-stimulated physical association between Grb2 and focal adhesion kinase (FAK) | Inhibition of cell migration (in words) (PC3M cells [4]): Inhibition of cell migration | Grb2-EGFR and Grb2-c-Met interactions [5]: able to disrupt Grb2-EGFR and Grb2-c-Met interactions | Lamellipodia extension into the wound (MDCK cells): significantly reduced the area and distance that lamellipodia extended into the wound | Steady state level of PAK1 autophosphorylation (PAK1 [6]; no HGF): little effect | HGF-stimulated PAK1 activation (PAK1 [6]; then HGF 50 ng/mL): completely inhibited | Cell motility (cell motility): blocks cell motility in a dose dependent fashion; also recorded: can inhibit cell motility | Angiogenesis (angiogenesis): inhibit

NC(=O)C[C@H](NC(=O)C1(NC(=O)[C@H](Cc2ccc(C(C(=O)O)C(=O)O)cc2)NC(=O)C(=O)O)CCCCC1)C(=O)NCCCc1cccc2c(OC(=O)CCCCCNC(=O)CCCC[C@@H]3SC[C@@H]4NC(=O)N[C@@H]43)cccc12 [Compound 3]
Capture of Grb2 tryptic peptides (ESI-MS/MS) [7]: captured by compound 3-conjugated SA beads | Protein Name (identified by mass spectrometry, captured by streptavidin-immobilized 3, but not by streptavidin-immobilized 4) [8]: histone H2B family ^b; also recorded: ribosomal protein S23; also recorded: ribosomal protein L17; also recorded: ribosomal protein S17; also recorded: pyruvate kinase 3 ^a | Inhibition of cell migration (in words) (PC3M cells [4]): significant and potent inhibition of migration | Capture of Grb2 SH3 domain-associated proteins (immunoblot) (Grb2; SA-bound compound): revealed the presence of Nck1, Nck2, Gab1 and Sos1 | Capture of Grb2 on compound-conjugated SA beads (anti-Grb2 immunoblot) (Grb2): Grb2 was clearly retained | Ratio (Grb2 SH2 domain): 3

NC(=O)C[C@H](NC(=O)C1(NC(=O)[C@H](Cc2ccc(O)cc2)NC(=O)C(=O)O)CCCCC1)C(=O)NCCCc1cccc2c(OC(=O)CCCCCNC(=O)CCCC[C@@H]3SC[C@@H]4NC(=O)N[C@@H]43)cccc12 [Compound 4, (4R,5S,6S)-6-[5-(2-Oxo-hexahydro-thieno[3,4-d]imidazol-6-yl)-pentanoylamino]-hexanoic acid 5-{3-[3-carbamoyl-2-({1-[3-(4-hydroxy-phenyl)-2-(oxylyl-amino)-propionylamino]-cyclohexylcarbonyl}-amino)-propionylamino]-propyl}-naphthalen-1-yl ester]
Capture of Grb2 tryptic peptides (ESI-MS/MS) [7]: not by compound 4-conjugated beads | Inhibition of cell migration (in words) (PC3M cells [4]): No inhibition of cell migration | Capture of Grb2 on compound-conjugated SA beads (anti-Grb2 immunoblot) (Grb2): did not capture Grb2 | Grb2 SH2 domain binding affinity (in words) (Grb2 SH2 domain; assay not stated): very poor Grb2 SH2 domain binding affinity

NC(=O)C[C@H](NC(=O)C1(NC(=O)[C@H](Cc2ccc(C(C(=O)O)C(=O)O)cc2)NC(=O)C(=O)O)CCCCC1)C(=O)NCCCc1cccc2c(O)cccc12 [Compound 2, 2-{4-[2-(1-(1S)-{2-Carbamoyl-1-[3-(5-hydroxy-naphthalen-1-yl)-propylcarbamoyl]-ethylcarbamoyl}-cyclohexylcarbamoyl)-2-(2S)-(oxalyl-amino)-ethyl]-phenyl}-malonic acid]
Ratio (Biotin-Grb2 SH2 domain): 1 | Ratio (Grb2 SH2 domain): 1
